Results: ChEMBL document CHEMBL3593171, “Characterization of l-Digitoxosyl-phenanthroviridin from Streptomyces venezuelae ISP5230” (2015)

assay: Cytotoxicity against human NCI60 cells by NCI protocol based assay; type: functional
Method in brief: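 NCI-60 human tumour cell line panel run per the NCI protocol, with ethanol used as solvent in place of DMSO. Single-dose screen at 10 μM first, then five-dose assay from 10 nM to 100 μM at log10 intervals. Percent growth was plotted against concentration for each cell line, and GI50, TGI and LC50 were calculated from the dose–response curves.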

`Cc1cc(O)c2c3c(ncc2c1)C(=O)c1c(O[C@H]2C[C@@H](O)[C@@H](O)[C@H](C)O2)cccc1C3=O` and `Cc1cc(O)c2c(c1)[C@@H]1OC(=O)CN1C1=C2C(=O)c2cccc(O[C@H]3C[C@@H](O)[C@@H](O)[C@H](C)O3)c2C1=O` [JADOMYCIN G] are within 1.5-fold of each other in GI50: 2.14 µM for the first, 1.68 µM for the second.

`CCCC1C(=O)OC2c3cc(C)cc(O)c3C3=C(C(=O)c4c(O[C@H]5C[C@@H](O)[C@@H](O)[C@H](C)O5)cccc4C3=O)N12` (stereo partly drawn) and `CCCCC1C(=O)OC2c3cc(C)cc(O)c3C3=C(C(=O)c4c(O[C@H]5C[C@@H](O)[C@@H](O)[C@H](C)O5)cccc4C3=O)N12` (stereo partly drawn) are within 1.5-fold of each other in GI50: 4.79 µM for the first, 3.89 µM for the second.

`CC(=O)O[C@H]1O[C@@H](n2cc(COC[C@H]3C(=O)OC4c5cc(C)cc(O)c5C5=C(C(=O)c6c(O[C@H]7C[C@@H](O)[C@@H](O)[C@H](C)O7)cccc6C5=O)N43)nn2)[C@@H](OC(C)=O)[C@@H](OC(C)=O)[C@@H]1OC(C)=O` (stereo partly drawn) and `CC(=O)OC[C@@H]1O[C@@H](n2cc(COC[C@H]3C(=O)OC4c5cc(C)cc(O)c5C5=C(C(=O)c6c(O[C@H]7C[C@@H](O)[C@@H](O)[C@H](C)O7)cccc6C5=O)N43)nn2)[C@H](OC(C)=O)[C@H](OC(C)=O)[C@H]1OC(C)=O` (stereo partly drawn) are within 1.5-fold of each other in GI50: 3.5 µM for the first, 3.7 µM for the second.

Going from `Cc1cc(O)c2c(c1)C1OC(=O)[C@H](COCc3cn(Cc4ccccc4)nn3)N1C1=C2C(=O)c2cccc(O[C@H]3C[C@@H](O)[C@@H](O)[C@H](C)O3)c2C1=O` (stereo partly drawn) to `Cc1cc(O)c2c(c1)[C@@H]1OC(=O)[C@H](CC(C)C)N1C1=C2C(=O)c2cccc(O[C@H]3C[C@@H](O)[C@@H](O)[C@H](C)O3)c2C1=O` [JADOMYCIN L], the GI50 falls from 6.1 µM to 1.82 µM (3.4-fold).

`CC(=O)O[C@@H]1[C@@H](OC(C)=O)[C@H](C)O[C@@H](n2cc(COC[C@H]3C(=O)OC4c5cc(C)cc(O)c5C5=C(C(=O)c6c(O[C@H]7C[C@@H](O)[C@@H](O)[C@H](C)O7)cccc6C5=O)N43)nn2)[C@@H]1OC(C)=O` (stereo partly drawn) and `CC(=O)O[C@@H]1[C@@H](OC(C)=O)[C@H](C)O[C@H](n2cc(COC[C@H]3C(=O)OC4c5cc(C)cc(O)c5C5=C(C(=O)c6c(O[C@H]7C[C@@H](O)[C@@H](O)[C@H](C)O7)cccc6C5=O)N43)nn2)[C@@H]1OC(C)=O` (stereo partly drawn) are the same in GI50: 3.1 µM for the first, 3.1 µM for the second.

`Cc1cc(O)c2c(c1)[C@@H]1OC(=O)[C@H]([C@H](C)O)N1C1=C2C(=O)c2cccc(O[C@H]3C[C@@H](O)[C@@H](O)[C@H](C)O3)c2C1=O` [JADOMYCIN T] showed a GI50 of 1.35 µM.

Going from `Cc1cc(O)c2c3c(ncc2c1)C(=O)c1c(O[C@H]2C[C@@H](O)[C@@H](O)[C@H](C)O2)cccc1C3=O` to `Cc1cc(O)c2c(c1)[C@@H]1OC(=O)CN1C1=C2C(=O)c2cccc(O[C@H]3C[C@@H](O)[C@@H](O)[C@H](C)O3)c2C1=O` [JADOMYCIN G], the LC50 rises from 18.2 µM to 38.5 µM (2.1-fold).

`CCCC1C(=O)OC2c3cc(C)cc(O)c3C3=C(C(=O)c4c(O[C@H]5C[C@@H](O)[C@@H](O)[C@H](C)O5)cccc4C3=O)N12` (stereo partly drawn) and `CCCCC1C(=O)OC2c3cc(C)cc(O)c3C3=C(C(=O)c4c(O[C@H]5C[C@@H](O)[C@@H](O)[C@H](C)O5)cccc4C3=O)N12` (stereo partly drawn) are within 1.5-fold of each other in LC50: 19 µM for the first, 18 µM for the second.

`CC(=O)O[C@H]1O[C@@H](n2cc(COC[C@H]3C(=O)OC4c5cc(C)cc(O)c5C5=C(C(=O)c6c(O[C@H]7C[C@@H](O)[C@@H](O)[C@H](C)O7)cccc6C5=O)N43)nn2)[C@@H](OC(C)=O)[C@@H](OC(C)=O)[C@@H]1OC(C)=O` (stereo partly drawn) and `CC(=O)OC[C@@H]1O[C@@H](n2cc(COC[C@H]3C(=O)OC4c5cc(C)cc(O)c5C5=C(C(=O)c6c(O[C@H]7C[C@@H](O)[C@@H](O)[C@H](C)O7)cccc6C5=O)N43)nn2)[C@H](OC(C)=O)[C@H](OC(C)=O)[C@H]1OC(C)=O` (stereo partly drawn) are within 1.5-fold of each other in LC50: 11.8 µM for the first, 10.9 µM for the second.

Going from `Cc1cc(O)c2c(c1)C1OC(=O)[C@H](COCc3cn(Cc4ccccc4)nn3)N1C1=C2C(=O)c2cccc(O[C@H]3C[C@@H](O)[C@@H](O)[C@H](C)O3)c2C1=O` (stereo partly drawn) to `Cc1cc(O)c2c(c1)[C@@H]1OC(=O)[C@H](CC(C)C)N1C1=C2C(=O)c2cccc(O[C@H]3C[C@@H](O)[C@@H](O)[C@H](C)O3)c2C1=O` [JADOMYCIN L], the LC50 falls from 14.9 µM to 9.3 µM (1.6-fold).

`CC(=O)O[C@@H]1[C@@H](OC(C)=O)[C@H](C)O[C@@H](n2cc(COC[C@H]3C(=O)OC4c5cc(C)cc(O)c5C5=C(C(=O)c6c(O[C@H]7C[C@@H](O)[C@@H](O)[C@H](C)O7)cccc6C5=O)N43)nn2)[C@@H]1OC(C)=O` (stereo partly drawn) and `CC(=O)O[C@@H]1[C@@H](OC(C)=O)[C@H](C)O[C@H](n2cc(COC[C@H]3C(=O)OC4c5cc(C)cc(O)c5C5=C(C(=O)c6c(O[C@H]7C[C@@H](O)[C@@H](O)[C@H](C)O7)cccc6C5=O)N43)nn2)[C@@H]1OC(C)=O` (stereo partly drawn) are within 1.5-fold of each other in LC50: 11.6 µM for the first, 9.8 µM for the second.

`Cc1cc(O)c2c(c1)[C@@H]1OC(=O)[C@H]([C@H](C)O)N1C1=C2C(=O)c2cccc(O[C@H]3C[C@@H](O)[C@@H](O)[C@H](C)O3)c2C1=O` [JADOMYCIN T] showed an LC50 of 6.5 µM.

Going from `Cc1cc(O)c2c3c(ncc2c1)C(=O)c1c(O[C@H]2C[C@@H](O)[C@@H](O)[C@H](C)O2)cccc1C3=O` to `Cc1cc(O)c2c(c1)[C@@H]1OC(=O)CN1C1=C2C(=O)c2cccc(O[C@H]3C[C@@H](O)[C@@H](O)[C@H](C)O3)c2C1=O` [JADOMYCIN G], the TGI rises from 5.75 µM to 9.6 µM (1.7-fold).

`CCCC1C(=O)OC2c3cc(C)cc(O)c3C3=C(C(=O)c4c(O[C@H]5C[C@@H](O)[C@@H](O)[C@H](C)O5)cccc4C3=O)N12` (stereo partly drawn) and `CCCCC1C(=O)OC2c3cc(C)cc(O)c3C3=C(C(=O)c4c(O[C@H]5C[C@@H](O)[C@@H](O)[C@H](C)O5)cccc4C3=O)N12` (stereo partly drawn) are within 1.5-fold of each other in TGI: 10 µM for the first, 8.7 µM for the second.

`CC(=O)O[C@H]1O[C@@H](n2cc(COC[C@H]3C(=O)OC4c5cc(C)cc(O)c5C5=C(C(=O)c6c(O[C@H]7C[C@@H](O)[C@@H](O)[C@H](C)O7)cccc6C5=O)N43)nn2)[C@@H](OC(C)=O)[C@@H](OC(C)=O)[C@@H]1OC(C)=O` (stereo partly drawn) and `CC(=O)OC[C@@H]1O[C@@H](n2cc(COC[C@H]3C(=O)OC4c5cc(C)cc(O)c5C5=C(C(=O)c6c(O[C@H]7C[C@@H](O)[C@@H](O)[C@H](C)O7)cccc6C5=O)N43)nn2)[C@H](OC(C)=O)[C@H](OC(C)=O)[C@H]1OC(C)=O` (stereo partly drawn) are within 1.5-fold of each other in TGI: 7.2 µM for the first, 6.6 µM for the second.

Going from `Cc1cc(O)c2c(c1)C1OC(=O)[C@H](COCc3cn(Cc4ccccc4)nn3)N1C1=C2C(=O)c2cccc(O[C@H]3C[C@@H](O)[C@@H](O)[C@H](C)O3)c2C1=O` (stereo partly drawn) to `Cc1cc(O)c2c(c1)[C@@H]1OC(=O)[C@H](CC(C)C)N1C1=C2C(=O)c2cccc(O[C@H]3C[C@@H](O)[C@@H](O)[C@H](C)O3)c2C1=O` [JADOMYCIN L], the TGI falls from 11.9 µM to 4.1 µM (2.9-fold).

`CC(=O)O[C@@H]1[C@@H](OC(C)=O)[C@H](C)O[C@@H](n2cc(COC[C@H]3C(=O)OC4c5cc(C)cc(O)c5C5=C(C(=O)c6c(O[C@H]7C[C@@H](O)[C@@H](O)[C@H](C)O7)cccc6C5=O)N43)nn2)[C@@H]1OC(C)=O` (stereo partly drawn) and `CC(=O)O[C@@H]1[C@@H](OC(C)=O)[C@H](C)O[C@H](n2cc(COC[C@H]3C(=O)OC4c5cc(C)cc(O)c5C5=C(C(=O)c6c(O[C@H]7C[C@@H](O)[C@@H](O)[C@H](C)O7)cccc6C5=O)N43)nn2)[C@@H]1OC(C)=O` (stereo partly drawn) are within 1.5-fold of each other in TGI: 6.8 µM for the first, 6.3 µM for the second.

Work on `Cc1cc(O)c2c(c1)[C@@H]1OC(=O)[C@H]([C@H](C)O)N1C1=C2C(=O)c2cccc(O[C@H]3C[C@@H](O)[C@@H](O)[C@H](C)O3)c2C1=O` [JADOMYCIN T] yielded a TGI of 3.02 µM.
